Assay outcomes: PubChem, Sanford-Burnham Center for Chemical Genomics
Sampled rows, rich in hits. Any-hit rate of the full collection: about 3.3%.
SENP8 block-1: blocks the human protease SENP8. AID 2540. inhibition, % at 10 µM. purified SENP8, Z-RLRGG-aminoluciferin cleavage, luminescence. 330,000 tested, 1.2% active; in the data active means inhibition above about 50%
SENP1 FRET inh: SENP1 (human) catalytic domain inhibition; 360,000 tested, 0.21% active; recombinant SENP1 catalytic domain, CyPet-SUMO1-YPet FRET cleavage; AID 624204; inhibition, % at 10 µM;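 active means inhibition at least 30% at 10 µM, raw YFP signal under a set limit, fluorescence ratio 0.5 to 1.5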
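System: Recombinant human SENP1 catalytic domain, His6-tagged | Incubation: Enzyme reaction for 50 min at room temperature, dark | Medium: Tris pH 8 with BME, BSA, NP40 and catalase | Also added: 25 nM SUMO1 FRET substrate | Compound: 10 µM single point, 0.5% DMSO | Measured by: FRET fluorescence in CFP and YFP emission channels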
SENP6 block: SENP6 protease inhibition | 330,000 tested, 1.8% active | Recombinant SENP6 catalytic domain, aminoluciferin luminescence | Q9GZR1 | inhibition, % at 10 µM | AID 2599;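 active means inhibition above about 50% at the single tested dose, limit read from the data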
Target sequence (Q9GZR1 628-1112 limits assumed): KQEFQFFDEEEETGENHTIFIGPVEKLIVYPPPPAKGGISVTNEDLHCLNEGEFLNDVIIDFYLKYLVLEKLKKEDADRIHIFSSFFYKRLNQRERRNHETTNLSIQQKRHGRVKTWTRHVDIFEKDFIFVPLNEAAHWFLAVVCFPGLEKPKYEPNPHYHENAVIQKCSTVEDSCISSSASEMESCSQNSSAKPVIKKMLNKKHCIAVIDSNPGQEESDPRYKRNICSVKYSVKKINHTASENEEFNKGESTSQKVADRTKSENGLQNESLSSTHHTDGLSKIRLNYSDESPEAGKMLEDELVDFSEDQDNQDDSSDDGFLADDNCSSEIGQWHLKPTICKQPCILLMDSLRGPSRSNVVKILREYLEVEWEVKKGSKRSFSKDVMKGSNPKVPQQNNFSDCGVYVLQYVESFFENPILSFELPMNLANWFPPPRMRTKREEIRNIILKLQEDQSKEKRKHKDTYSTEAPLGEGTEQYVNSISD
NRP1-CendR mod: alters CendR peptide binding to human NRP-1; O14786; FAM-RPARPAR peptide binding to NRP-1, fluorescence polarization; inhibition, % at 25 µM; 360,000 tested, 0.85% active;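 active means inhibition or corrected inhibition above about 18%, plus a signal ratio from 0.5 to 1.5, limit read from the data, passing the limit was not always enough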
SENP8 block-2: SENP8 (human) protease inhibition; AID 602440; recombinant SENP8, Nedd8 substrate fluorescence; 360,000 tested, 0.64% active; inhibition, % at 20 µM; in the data active means inhibition mostly above about 40%, no sharp cut-off; inactive means mostly below about 27%
SENP7 block: inhibitors of human SENP7 protease; Q9BQF6; recombinant SENP7, Z-RLRGG-aminoluciferin luminescence, 40 min; inhibition, % at 5 µM; 330,000 tested, 1.5% active;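 active means inhibition above about 50% at the single test dose, limit read from the data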
SENP8 confirm: human SENP8 inhibition, confirmed; shares compounds with SENP7 block; Recombinant SENP8, Z-RLRGG-aminoluciferin luminescence, 60 min; inhibition, % at 12.5 µM; 6,200 tested, 40% active;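 active means mean inhibition across replicates above about 50%, limit read from the data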
SENP6 conf: human SENP6 inhibition, confirmed; shares compounds with SENP7 block; recombinant SENP6, Z-RLRGG-aminoluciferin luminescence; inhibition, % at 12.5 µM; 6,200 tested, 58% active
SENP7 confirm: confirmation of human SENP7 protease inhibitors; shares compounds with SENP7 block; 6,200 tested, 69% active; inhibition, % at 12.5 µM; recombinant SENP7, Z-RLRGG-aminoluciferin luminescence, 40 min; AID 488917
Casp3 select: selectivity test for SENP inhibitors: human caspase-3 inhibition | shares compounds with SENP7 block | purified caspase-3, Z-DEVD-aminoluciferin luminescence, 60 min | inhibition, % at 12.5 µM | 6,200 tested, 60% active;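 active means mean inhibition above about 50%, limit read from the data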
Target sequence (P42574 28-227 limits assumed): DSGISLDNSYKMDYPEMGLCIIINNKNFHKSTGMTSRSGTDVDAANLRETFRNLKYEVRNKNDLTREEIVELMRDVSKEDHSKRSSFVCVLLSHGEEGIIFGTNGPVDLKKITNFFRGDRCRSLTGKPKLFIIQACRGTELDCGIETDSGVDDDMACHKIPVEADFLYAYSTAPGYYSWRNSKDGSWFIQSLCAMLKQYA
SENP luc ctr: interferes with luciferase luminescence in SENP counter-screen | inhibition, % at 12.5 µM | 6,200 tested, 39% active | Pre-incubated SENP8/Z-RLRGG-aminoluciferin, luciferase luminescence interference | shares compounds with SENP7 block | AID 488919;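 active means mean inhibition above about 50% when retested at one dose, limit read from the data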
Numbers stand for hits; - = inactive; . = no result shown.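 How the source made its calls, unless noted: active means mean inhibition above about 50% in the one-dose retest (limit read from the data); inactive means the rest.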

SMILES	SENP8 block-1	SENP1 FRET inh	SENP6 block	NRP1-CendR mod	SENP8 block-2	SENP7 block	SENP8 confirm	SENP6 conf	SENP7 confirm	Casp3 select	SENP luc ctr
Oc1ccc(-c2cn3ccccc3n2)cc1O	-	-	-	-	-	-	.	.	.	.	.
COc1ccc(C(=O)NC(=O)Nc2cc(C)ccn2)cc1	79	-	83	-	-	-	78	78	94	92	68
Cc1nc(NC(=O)c2ccccc2)sc1-c1csc(NCc2ccccc2)n1	64	-	80	-	-	75	-	-	-	-	-
CC(CC(=O)Nc1ccc2c(c1)c(=O)n(C)n2-c1ccc2ccccc2c1)C(F)(F)F (stereo unspecified)	.	-	.	-	-	.	.	.	.	.	.
c1coc(-c2cc3nc(NC4CCCCC4)ccn3n2)c1	.	-	.	-	-	.	.	.	.	.	.
Cc1ccnc(NC(=O)c2ccc(OCC3CCCO3)cc2)c1 (stereo unspecified)	75	-	84	-	-	83	82	82	97	94	61
Cc1ccc(C(=O)CCC(=O)N(C)CC(=O)Nc2ccccc2Br)cc1	-	-	-	-	-	-	.	.	.	.	.
O=[N+]([O-])c1ccc(NN=Cc2cccc3ccccc23)nc1	.	-	.	-	-	.	.	.	.	.	.
COc1ccc(-c2noc(-c3ccc4c(c3)OCO4)n2)cc1	-	-	-	-	-	73	-	-	-	61	-
Cc1ccc2c(c1)sc(=NC(=O)C1CC1)n2C	-	-	-	-	-	-	.	.	.	.	.
O=C(O/N=C1/CCSc2ccccc21)c1ccc(F)cc1	-	-	-	-	-	87	73	92	89	79	-
O=[N+]([O-])c1ccc(N/N=C/c2cccc(O)c2O)cc1	58.5	-	78.4	-	-	-	-	-	84.3	-	67.5
Cc1csc2c(N3CCN(C(=O)NC(C)(C)C)CC3)ncnc12	-	-	-	-	-	-	.	.	.	.	.
COc1ccc(S(=O)(=O)Nc2cccc3c2O[C@H](CN(C)C(=O)Nc2ccc4c(c2)OCO4)[C@@H](C)CN([C@H](C)CO)C3=O)cc1	-	-	-	-	-	-	.	.	.	.	.
O=C(NCc1ccccc1)C(c1ccc(C(F)(F)F)cc1)n1c(=O)c(-c2cc3ccccc3[nH]2)nc2ccccc21 (stereo unspecified)	.	-	.	-	-	.	.	.	.	.	.
COc1cc(OC)c(C2Oc3nc(SC)nnc3-c3ccccc3N2C(C)=O)cc1OC (stereo unspecified)	-	-	-	-	-	-	.	.	.	.	.
COc1ccc(C(C[N+](=O)[O-])c2c(C)cc3ccccn23)cc1 (stereo unspecified)	-	-	-	-	-	-	.	.	.	.	.
CCOC(=O)c1sc(=NC(=O)c2cccs2)n(C)c1C	-	-	-	-	-	54.6	-	-	-	-	-
C/C(=N/Nc1ccccc1[N+](=O)[O-])c1ccc([N+](=O)[O-])cc1	-	-	-	-	-	-	.	.	.	.	.
CC1CCCC(NC(=O)COC(=O)c2ccc([N+](=O)[O-])s2)C1C (stereo unspecified)	63	-	65	-	-	-	-	51	-	-	-
CCOC(=O)c1c(C)oc2ccc(NS(=O)(=O)c3cccs3)cc12	-	-	-	-	-	77	-	-	-	-	-
CCc1nc2ccc(C(=O)NCCOc3ccc(OC)cc3)cn2c1N(CC)CCN(C)C	.	-	.	-	-	.	.	.	.	.	.
Fc1cccc2sc(Nc3nc4cc5c(cc4s3)OCO5)nc12	-	-	-	-	-	53	-	-	-	-	-
O=C(CSc1nc2ccccc2o1)c1ccccc1	-	-	67	-	-	71	68	69	85	61	62
O=C(Nc1nnc(CCc2ccccc2)s1)c1cccc(F)c1	-	-	-	-	-	61	-	-	-	-	-
SMILES	SENP8 block-1	SENP1 FRET inh	SENP6 block	NRP1-CendR mod	SENP8 block-2	SENP7 block	SENP8 confirm	SENP6 conf	SENP7 confirm	Casp3 select	SENP luc ctr
CCCCc1ccc(NC(=O)Nc2cccnc2)cc1	51	-	74	-	-	58	63	67	84	-	-
CCOC(=O)c1csc(NC(=O)c2cc(=O)c3ccccc3o2)n1	-	-	-	-	-	-	.	.	.	.	.
O=c1oc(Nc2ccccc2F)nc2ccccc12	54	-	76	37	-	-	-	99	103	99	98
CCN(CC)C(=O)Cn1cc(C(=O)C(=O)N2CCN(C)CC2)c2ccccc21	-	-	-	-	-	-	.	.	.	.	.
CC(=O)N1CCN(c2ccc([N+](=O)[O-])cc2)CC1	-	-	-	-	-	-	.	.	.	.	.
O=C(NCc1ccccc1)C(c1ccc(-c2ccccc2)cc1)n1c(=O)c(-c2ccco2)nc2ccccc21 (stereo unspecified)	.	-	.	-	-	.	.	.	.	.	.
CNc1ncnc2c1cnn2C1CCCCO1 (stereo unspecified)	.	-	.	-	-	.	.	.	.	.	.
c1ccc(SCc2nc3ccccc3s2)nc1	-	-	60.0	-	-	-	64.1	61.1	86.4	66.2	57.3
Cc1[nH]n(-c2ccccc2)c(=O)c1N=Nc1ccc(F)cc1	-	-	-	-	-	-	.	.	.	.	.
Clc1ccccc1-c1nnc2sc(-c3ccc4c(c3)OCO4)nn12	-	-	-	-	-	-	.	.	.	.	.
O=Cc1ccccc1OCc1ccc2c(c1)OCO2	91	-	97	-	-	92	96	97	101	95	90
Cc1cc(C)nc(SCC(=O)N/N=C/c2ccc3c(c2)OCO3)n1	52	-	62	-	-	-	-	-	-	-	-
Cc1ccc(Cn2ccsc2=NC(=O)COC(=O)c2ccc(O)cc2O)cc1	-	-	74.0	-	-	-	57.1	55.1	78.9	-	-
O=[N+]([O-])c1ccc(N/N=C/c2cccc(O)c2)cc1	77.4	-	82.3	-	-	52.6	89.8	88.9	94.4	-	86.5
C[C@@]12CCC=C[C@H]1[C@H](c1ccc3ccccc3c1/C=C/c1ccccc1)N(Cc1ccccc1)C2=O	-	-	-	-	-	-	.	.	.	.	.
Cc1ccc2cccc(N)c2n1	-	-	51.9	-	-	54.5	-	-	-	-	-
COc1ccc(Cl)cc1C(=O)Nc1nc2ccccc2[nH]1	89.5	-	95.6	-	-	98.3	82.6	91.1	102.0	95.6	79.8
CCCC(=O)Nc1nc2ccc(OC)cc2s1	-	-	-	-	-	-	.	.	.	.	.
O=C(O)CN1C(=O)C2C3CCC(C3)C2C1=O (stereo unspecified)	.	-	.	-	-	.	.	.	.	.	.
CC(C)C[C@H](NC(=O)CC[C@H]1O[C@@H](n2ccc(=O)[nH]c2=O)[C@H](O)[C@@H]1O)C(=O)O	.	-	.	-	-	.	.	.	.	.	.
